Published values from different studies.
Each line is one published result; the experiments were not run side by side.
Target: Casein kinase II subunit alpha' (CSNK2A2, Homo sapiens, UniProt P19784)

| SMILES | assay | setting | endpoint | value |
| --- | --- | --- | --- | --- |
| CCCOc1ccc([C@H]2[C@H](C(=O)O)[C@@H](c3ccc4c(c3)OCO4)CN2CC(=O)Nc2c(CC)cccc2CC)cc1 | cell-free assay, competition with immobilised ligand | 1 µM | remaining binding | 87% |
| CCCCNc1ncc2c(-c3ccc(F)cc3)nn(C[C@H]3CC[C@H](N)CC3)c2n1 | target engagement in cells, inhibitor, chemoproteomics | 20 mM | inhibition | -43.5% |
| N#CCCc1ccc2c(c1)-c1[nH]c3ccc([N+](=O)[O-])cc3c1CC(=O)N2 | cell-free assay | 0.5 µM | remaining signal | 92.9% |
| Cc1ccc(C(=O)Nc2ccc(CN3CCN(C)CC3)c(C(F)(F)F)c2)cc1C#Cc1cnc2cccnn12 | enzyme activity, inhibitor | 23.5 nM | remaining activity | 94% |
| Cn1cnc(Br)c1C1=CN(c2ncnc3[nH]cnc23)CCS1 | enzyme activity, inhibitor, radiometric | 50 nM | inhibition | 19.7% |
| CC(C)CC(=O)N1CCc2nc(-c3ccc(Br)cc3)nc(N(C)Cc3ccccc3)c2C1 | cell-free assay, competition with immobilised ligand | 0.1 µM | remaining binding | 88% |
| CCCS(=O)(=O)Nc1ccc(F)c(C(=O)c2c[nH]c3ncc(-c4ccc(Cl)cc4)cc23)c1F | enzyme activity, inhibitor | 1 µM | inhibition | < 10% |
| c1ccc(CNc2nc(N3CCOc4ccccc43)nc3c2CCCC3)cc1 | target engagement in cells, inhibitor, chemoproteomics | 20 mM | inhibition | -34.4% |
| CC(C)c1ccc(NC(=O)c2cccs2)c(-c2nc3ccccc3[nH]c2=O)c1 | enzyme activity, inhibitor | 1 µM | activity vs control | 121% |
| CC(C)(C)c1nc(-c2cccc(NS(=O)(=O)c3c(F)cccc3F)c2F)c(-c2ccnc(N)n2)s1 | enzyme activity, inhibitor, radiometric | 1 µM | remaining activity | 84% |
| COc1ccc2c(O[C@@H]3C[C@H]4C(=O)N[C@]5(C(=O)O)CC5/C=C\CCCCC[C@H](NC(=O)OC5CCCC5)C(=O)N4C3)cc(-c3csc(NC(=O)C(C)C)n3)nc2c1C (stereo partly drawn) | cell-free assay, competition with immobilised ligand | 1 µM | remaining binding | 100% |
| CCN(CC)CCNC(=O)c1c(C)[nH]c(/C=C2\C(=O)Nc3ccc(F)cc32)c1C | enzyme activity, inhibitor | 0.3 µM | inhibition | -22% |
| CCCOc1ccc(OC)c(F)c1C(=O)c1ccc(C(=O)N[C@@H]2CNC[C@H]2NC(=O)c2ccc3[nH]ncc3c2)cc1 | enzyme activity, inhibitor | 10 µM | remaining activity | 93% |
| CNC(=O)c1cc(Oc2ccc(NC(=O)Nc3ccc(Cl)c(C(F)(F)F)c3)cc2)ccn1 | enzyme activity, inhibitor | 10 µM | inhibition | -30% |
| CC(=O)C1=C(C)N(c2cccc(C(F)(F)F)c2)C(=O)N[C@@H]1c1ccc(C#N)nc1 | cell-free assay, competition with immobilised ligand | 1 µM | remaining binding | 75.7% |
| Cc1cnc(NC2CCOCC2)nc1-n1cnc(C(=O)NC(CN)c2cc(F)cc(Cl)c2)c1 (stereo not drawn) | enzyme activity, inhibitor, radiometric | 1 µM | remaining activity | 97% |
| Cc1ccc(NC(=O)c2ccc(C)c(C(F)(F)F)c2)cc1C#Cc1nn(C2CCC(O)CC2)c2ncnc(N)c12 (stereo not drawn) | cell-free assay, inhibitor | 10 µM | remaining signal | 92% |
| Cc1sc(C(=O)NC2COC2)cc1-n1cc(NC(=O)Nc2c(F)cccc2Cl)cn1 | enzyme activity, inhibitor | 10 µM | remaining activity | 95.5% |
| Nc1c(C(=O)NCc2ccc(C(=O)NCCCC3CCCCC3)cc2)cnn1-c1ccccc1 | cell-free assay, competition with immobilised ligand | 0.1 µM | remaining binding | 100% |
| O=C1Nc2ccc(Cl)cc2C1=Cc1cc(Cl)c(O)c(Cl)c1 | cell-free assay | 0.5 µM | remaining signal | 33.3% |
| COc1cccc(CNC(=O)c2nc3scc(COCc4ccc(C(=O)O)cc4)c3c(=O)[nH]2)c1 | cell-free assay, competition with immobilised ligand | 1 µM | remaining binding | 79.4% |
| Cc1ccc(Nc2nccc(N(C)c3ccc4c(C)n(C)nc4c3)n2)cc1S(N)(=O)=O | enzyme activity, inhibitor | 0.3 µM | inhibition | -13% |
| CS(=O)(=O)c1cc(C2(NC(=O)c3cncc4c3cnn4-c3ccc(F)cc3)CC2)ccn1 | cell-free assay, competition with immobilised ligand | 1 µM | remaining binding | 80% |
| COc1cc2ncnc(Nc3ccc(Oc4ccccc4)c(C)c3C)c2cc1OC | enzyme activity, inhibitor | 1 µM | inhibition | -1% |
